The text below walks through data of ChEMBL document CHEMBL1155646, “Kinmoonosides A-C, three new cytotoxic saponins from the fruits of Acacia concinna, a medicinal plant collected in myanmar” (2000).

This assay has as its system HT-1080. Description: Cytotoxicity against human HT1080 cells by 3-(4,5-dimethylthiazol-2-yl)-[…] bromide assay. The format is functional. The conditions noted are these: read-out: ED50 (the source's name). An outline of the steps: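 Human HT-1080 fibrosarcoma cells were tested in a standard tetrazolium (MTT) viability assay following an earlier published protocol. Potency was reported as ED50, given in µg/mL and also converted to µM.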

Take `C[C@H]1O[C@@H](OC[C@H]2O[C@@H](O[C@H]3CC[C@]4(C)[C@H]5CC=C6[C@@H]7CC(C)(C)[C@@H](O)C[C@]7(C(=O)O)[C@H](O)C[C@@]6(C)[C@]5(C)CC[C@H]4C3(C)C)[C@H](O[C@@H]3O[C@H](CO)[C@@H](O)[C@H](O)[C@H]3O)[C@@H](O)[C@@H]2O)[C@H](O[C@@H]2OC[C@@H](O)[C@H](O)[C@H]2O)[C@@H](O)[C@H]1O`: the EC50 was more than 100 µg/mL. The result for `C=CC1(C)CCC(C(CO)C(=O)O)O1` (centres undefined) reads more than 100 µg/mL; that for `C=CC(C)(O)CC/C=C(\CO)C(=O)O[C@H]1[C@H](O)[C@@H](O)C(O)O[C@@H]1C` (some centres undefined), more than 100 µg/mL; that for `C=CC(C)(CC/C=C(\CO)C(=O)O)O[C@@H]1O[C@H](C)[C@@H](O)[C@H](O)[C@H]1O` (some centres undefined), more than 100 µg/mL. The result for `CC1(C)C[C@H]2C3=CC[C@@H]4[C@@]5(C)CC[C@H](O[C@@H]6O[C@H](CO[C@@H]7OC[C@H](O)[C@H](O)[C@H]7O[C@@H]7OC[C@@H](O)[C@H](O)[C@H]7O)[C@@H](O)[C@H](O)[C@H]6O[C@@H]6O[C@H](CO)[C@@H](O)[C@H](O)[C@H]6O)C(C)(C)[C@@H]5CC[C@@]4(C)[C@]3(C)C[C@@H](O)[C@@]23C[C@@H]1OC3=O` reads more than 100 µg/mL; that for `C=CC(C)(O)CC/C=C(\CO)C(=O)O[C@H]1C[C@]2(C(=O)O[C@@H]3O[C@H](CO)[C@@H](O)[C@H](O)[C@H]3O[C@@H]3O[C@@H](C)[C@H](O[C@H]4O[C@@H](CO)[C@H](O)[C@H]4O)[C@@H](O[C@@H]4O[C@H](CO)[C@@H](O)[C@H](O)[C@H]4O)[C@H]3O)[C@H](O)C[C@]3(C)C(=CC[C@@H]4[C@@]5(C)CC[C@H](O[C@@H]6O[C@H](CO[C@@H]7OC[C@H](O)[C@H](O)[C@H]7O)[C@@H](O)[C@H](O)[C@H]6O[C@@H]6O[C@H](CO)[C@@H](O)[C@H](O)[C@H]6O)C(C)(C)[C@@H]5CC[C@]43C)[C@@H]2CC1(C)C` (some centres undefined), 2830 nM; that for `CC1(C)C[C@H]2C3=CC[C@@H]4[C@@]5(C)CC[C@H](O[C@@H]6O[C@H](CO[C@@H]7OC[C@H](O)[C@H](O)[C@H]7O)[C@@H](O)[C@H](O)[C@H]6O[C@@H]6O[C@H](CO)[C@@H](O)[C@H](O)[C@H]6O)C(C)(C)[C@@H]5CC[C@@]4(C)[C@]3(C)C[C@@H](O)[C@@]2(C(=O)O)C[C@@H]1O`, more than 100 µg/mL.

`CC(=O)N[C@H]1[C@H](O[C@H]2CC[C@]3(C)[C@H]4CC=C5[C@@H]6CC(C)(C)[C@@H](O)C[C@]6(C(=O)O)[C@H](O)C[C@@]5(C)[C@]4(C)CC[C@H]3C2(C)C)O[C@H](CO[C@@H]2OC[C@H](O)[C@H](O)[C@H]2O)[C@@H](O)[C@@H]1O`: the EC50 was more than 100 µg/mL. The result for `C=CC(C)(CC/C=C(\C)C(=O)O)O[C@@H]1O[C@H](C)[C@@H](O)[C@H](O)[C@H]1O` (mixture of isomers) reads more than 100 µg/mL; that for `O=c1[nH]cc(F)c(=O)[nH]1` [FLUOROURACIL], 8000 nM. The result for `C=CC(C)(O)CC/C=C(\CO)C(=O)O[C@H]1[C@H](O)[C@@H](O)[C@H](O[C@](C)(C=C)CC/C=C(\CO)C(=O)O[C@H]2C[C@]3(C(=O)O[C@@H]4O[C@H](CO)[C@@H](O)[C@H](O)[C@H]4O[C@@H]4O[C@@H](C)[C@H](O[C@H]5O[C@@H](CO)[C@H](O)[C@H]5O)[C@@H](O[C@@H]5O[C@H](CO)[C@@H](O)[C@H](O)[C@H]5O)[C@H]4O)[C@H](O)C[C@]4(C)C(=CC[C@@H]5[C@@]6(C)CC[C@H](O[C@@H]7O[C@H](CO[C@@H]8OC[C@H](O)[C@H](O)[C@H]8O)[C@@H](O)[C@H](O)[C@H]7O[C@@H]7O[C@H](CO)[C@@H](O)[C@H](O)[C@H]7O)C(C)(C)[C@@H]6CC[C@]54C)[C@@H]3CC2(C)C)O[C@@H]1C` (some centres undefined) [KINMOONOSIDE B] reads 910 nM. The result for `C=CC(C)(O)CC/C=C(\CO)C(=O)O[C@H]1[C@H](O)[C@@H](O)[C@H](O[C@@](C)(C=C)CC/C=C(\CO)C(=O)O[C@H]2C[C@]3(C(=O)O[C@@H]4O[C@H](CO)[C@@H](O)[C@H](O)[C@H]4O[C@@H]4O[C@@H](C)[C@H](O[C@H]5O[C@@H](CO)[C@H](O)[C@H]5O)[C@@H](O[C@@H]5O[C@H](CO)[C@@H](O)[C@H](O)[C@H]5O)[C@H]4O)[C@H](O)C[C@]4(C)C(=CC[C@@H]5[C@@]6(C)CC[C@H](O[C@@H]7O[C@H](CO[C@@H]8OC[C@H](O)[C@H](O)[C@H]8O)[C@@H](O)[C@H](O)[C@H]7O[C@@H]7O[C@H](CO)[C@@H](O)[C@H](O)[C@H]7O)C(C)(C)[C@@H]6CC[C@]54C)[C@@H]3CC2(C)C)O[C@@H]1C` (some centres undefined) [KINMOONOSIDES A] reads 700 nM. `C=CC(C)(O)CC/C=C(\C)C(=O)O` (centres undefined) [MENTHIAFOLIC ACID]: the EC50 was more than 100 µg/mL. The result for `CC(=O)N[C@H]1[C@H](O[C@H]2CC[C@]3(C)[C@H]4CC=C5[C@@H]6CC(C)(C)[C@@H](O)C[C@]6(C(=O)O)[C@H](O)C[C@@]5(C)[C@]4(C)CC[C@H]3C2(C)C)O[C@H](CO[C@@H]2OC[C@H](O)[C@H](O)[C@H]2O[C@@H]2OC[C@@H](O)[C@H](O)[C@H]2O)[C@@H](O)[C@@H]1O` [PROSAPOGENIN 2] reads more than 100 µg/mL.
